Measured values from ChEMBL document CHEMBL1154901, “Quassidines A-D, bis-beta-carboline alkaloids from the stems of Picrasma quassioides” (J Nat Prod, 2010).

Legend:
RAW264.7 [1] = experiment: Antiinflammatory activity in mouse RAW264.7 cells assessed as inhibition of LPS-induced TNFalpha production by ELISA; type: functional, cell-based
Outline: (§1)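 RAW 264.7 cells in RPMI 1640, seeded at 5 × 10^5 cells/mL and cultured 1 h. Compound in DMSO was co-added with LPS (final 1 µg/mL). After 6 h culture, supernatant TNF-α and IL-6 were quantified with mouse ELISA kits. LPS-only and DMSO-only (no LPS) wells served as references.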

RAW264.7 [2] = experiment: Antiinflammatory activity in mouse RAW264.7 cells assessed as inhibition of LPS-induced IL-6 production by ELISA; type: functional, cell-based; outline: as §1
RAW264.7 [3] = experiment: Antiinflammatory activity in mouse RAW264.7 assessed as inhibition LPS-induced nitric oxide production cells after 24 hrs; type: functional, cell-based; settings: RAW264.7, 24 h
Outline: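 RAW 264.7 cells in RPMI 1640 with 10% heat-inactivated FBS, seeded at 5 × 10^5 cells/mL and cultured 1 h. Compound in DMSO was added at various concentrations together with LPS (final 1 µg/mL), then incubated 24 h. Supernatant nitrite was measured with Griess reagent (1% sulfanilamide in 5% H3PO4 plus 0.1% naphthylethylene diamine) at 540 nm. Inhibitory rate versus LPS-only wells.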

RAW264.7 [4] = experiment: Cytotoxicity against mouse RAW264.7 cells after 24 hrs by MTT assay; type: cell-based; settings: raw264.7, 24 h
Outline: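 RAW 264.7 macrophages seeded at 5 × 10^5 cells/mL in RPMI 1640 with 10% FBS. Compound in DMSO was added with LPS 1 µg/mL. Viability was read by MTT mitochondrial reduction colorimetric assay after 24 h exposure.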

SMILES	IC50 (RAW264.7 [1]) [µM]	IC50 (RAW264.7 [2]) [µM]	IC50 (RAW264.7 [3]) [µM]	Activity (RAW264.7 [4])
COc1cccc2c1[nH]c1c(CCC(OC)C(=O)c3nccc4c3[nH]c3ccccc34)ncc(OC)c12 (configuration not stated) [PICRASIDINE C]	> 100	> 100	89.9	–
COc1cccc2c1[nH]c1c(CCC(O)c3nccc4c3[nH]c3ccccc34)ncc(OC)c12 (configuration not stated) [QUASSIDINE B]	–	–	–	Toxic
COc1cnc(CCC(O)c2nccc3c2[nH]c2ccccc23)c2[nH]c3ccccc3c12 (configuration not stated) [QUASSIDINE C]	–	–	–	Toxic

More lines, main results first:

IC50 (RAW264.7 [1]) [µM]	IC50 (RAW264.7 [2]) [µM]	IC50 (RAW264.7 [3]) [µM]	SMILES	Activity (RAW264.7 [4])
85.6	–	–	C[C@]12CCC(=O)C=C1CC[C@@H]1[C@@H]2[C@@H](O)C[C@@]2(C)[C@H]1CC[C@]2(O)C(=O)CO [HYDROCORTISONE]	–
88.4	> 100	89.4	COc1cccc2c1[nH]c1c([C@@H]3CC[C@H]3c3ncc(OC)c4c3[nH]c3ccccc34)ncc(OC)c12 [QUASSIDINE A]	–
> 100	> 100	> 100	COc1cccc2c1[nH]c1c(CCC(OC)c3nccc4c3[nH]c3ccccc34)ncc(OC)c12 (configuration not stated) [QUASSIDINE D]	–
